The source made the active and inactive calls. No cut-off for these calls is given here.
Assays:
Trypanosoma cruzi [1] = assay: Growth inhibition of Trypanosoma cruzi Tulahuen amastigote forms infected in human THP1 cells at 100 uM after 48 hrs relative to control; format: functional; details: THP-1, 48 h, read-out: GI
Summary of the method: (§1)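 PMA-differentiated THP-1 macrophages (4.0 × 10^4 cells/well, 100 ng/ml, 72 h) infected with trypomastigotes at 2:1 parasite/cell overnight at 37 °C. Washed, then 24 h more for amastigote transformation. Compounds added in triplicate for 48 h at 37 °C, 5% CO2. Read-out: CPRG 100 µM with 0.1% NP-40 for 16 h, OD 570/630 nm. Negative control DMSO 1%.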

Trypanosoma cruzi [2] = assay: Trypanocidal activity against Trypanosoma cruzi Tulahuen amastigote forms infected in human THP1 cells after 48 hrs; format: functional, cell-based; details: THP-1, 48 h; summary of the method: as §1
Trypanosoma cruzi [3] = assay: Trypanocidal activity against Trypanosoma cruzi Tulahuen trypomastigote forms at 3.9 to 250 uM after 72 hrs by MTT assay; format: functional
Summary of the method: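 Culture-derived Tulahuen trypomastigotes raised from infected L929 cells, 1.5 × 10^6 parasites/well. Compounds serially diluted from 250 to 3.9 µM, incubated 72 h at 37 °C, 5% CO2. Viability by MTT, OD 540 nm after dissolving formazan in DMSO. Negative control DMSO 1%.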

Trypanosoma cruzi [4] = assay: Antitrypanosomal activity against Trypanosoma cruzi trypomastigote forms; format: functional
Leishmania amazonensis [5] = assay: Growth inhibition of Leishmania amazonensis MHOM/BR/77/LTB0016 amastigote forms expressing beta-galactosidase infected in human THP1 cells at 100 uM after 48 hrs relative to control; format: functional; details: for inhibition of growth at 100 µM: MHOM/BR/77/LTB0016, THP-1, 48 h, read-out: GI
Summary of the method: (§2)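 THP-1 cells seeded at 4.0 × 10^4 cells/well and differentiated with PMA 100 ng/ml for 72 h. Promastigotes (4-day culture) opsonized 1 h at 34 °C in RPMI-1640 with 10% heat-inactivated human B+ serum. Infection at 10:1 parasite/cell for 3 h at 34 °C, washed, then 24 h for amastigote transformation. Compound treatment in triplicate for 48 h at 34 °C. Read-out: CPRG 100 µM with 0.1% NP-40, 16 h, OD 570/630 nm. Negative control DMSO 1%.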

Leishmania amazonensis [6] = assay: Antileishmanial activity against Leishmania amazonensis MHOM/BR/77/LTB0016 amastigote forms expressing beta-galactosidase infected in human THP1 cells after 48 hrs; format: functional, cell-based; details: MHOM/BR/77/LTB0016, THP-1, 48 h; summary of the method: as §2
[7] = Cytotoxicity against human THP1 cells assessed as reduction in cell viability after 72 hrs by MTT assay; format: cell-based; details: THP-1 cells
Summary of the method: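 PMA-differentiated THP-1 cells exposed to serial dilutions from 15.6 to 500 µM for 72 h at 37 °C, 5% CO2. Viability by MTT reduction to formazan, dissolved in DMSO, OD 540 nm. Gives CC50.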

Trypanosoma cruzi [8] = assay: Growth inhibition of Trypanosoma cruzi Tulahuen amastigote forms infected in human THP1 cells at 100 uM using compound after 1 week storage measured after 48 hrs; format: functional, cell-based
[9] = Chemical stability in DMSO after 1 week by mass spectrometric analysis; format: physicochemical; details: 168 h
[10] = Selectivity index, ratio of CC50 for human THP1 cells to IC50 for Trypanosoma cruzi Tulahuen amastigote forms infected in human THP1 cells; format: toxicity, cell-based; details: read-out: Ratio CC50/IC50
Summary of the method: (§3)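 Ratio of CC50 from the 72 h MTT assay in PMA-differentiated THP-1 cells to IC50 against intracellular amastigotes in THP-1 cells measured by CPRG read-out after 48 h.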

Trypanothione reductase = Trypanothione reductase (Trypanosoma cruzi, UniProt P28593); assay: Inhibition of Trypanosoma cruzi trypanothione reductase expressed in Escherichia coli BL21(DE3) using T(S)2 as substrate incubated for 30 mins in presence of NADPH measured for 30 mins
Chain of Trypanothione reductase (P28593 whole entry): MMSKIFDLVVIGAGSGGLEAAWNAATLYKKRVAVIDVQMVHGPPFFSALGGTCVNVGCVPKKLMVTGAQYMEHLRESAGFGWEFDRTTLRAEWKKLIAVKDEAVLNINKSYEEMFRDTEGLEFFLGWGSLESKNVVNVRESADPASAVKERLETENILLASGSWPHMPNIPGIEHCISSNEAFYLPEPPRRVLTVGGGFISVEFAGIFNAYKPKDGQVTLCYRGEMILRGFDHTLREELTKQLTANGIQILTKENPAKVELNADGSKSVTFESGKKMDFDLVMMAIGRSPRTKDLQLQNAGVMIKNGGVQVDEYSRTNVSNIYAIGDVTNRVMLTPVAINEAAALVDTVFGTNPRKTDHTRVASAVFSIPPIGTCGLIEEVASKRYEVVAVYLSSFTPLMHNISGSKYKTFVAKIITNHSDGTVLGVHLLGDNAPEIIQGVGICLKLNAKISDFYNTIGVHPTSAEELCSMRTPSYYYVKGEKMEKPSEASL
Summary of the method: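 Enzyme purified by affinity chromatography. Then T(S)2 1 µM and compound in DMSO added, 30 min at 27 °C, followed by further DTNB. A412 followed for 30 min. Negative control DMSO 1%.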

Leishmania amazonensis [11] = assay: Growth inhibition of Leishmania amazonensis MHOM/BR/77/LTB0016 amastigote forms expressing beta-galactosidase infected in human THP1 cells at 2 uM after 48 hrs relative to control; format: functional; details: MHOM/BR/77/LTB0016, THP-1, 48 h, read-out: GI; summary of the method: as §2
[12] = Selectivity index, ratio of CC50 for human THP1 cells to IC50 for Leishmania amazonensis MHOM/BR/77/LTB0016 amastigote forms expressing beta-galactosidase infected in human THP1 cells; format: toxicity, cell-based; details: read-out: Ratio CC50/IC50; summary of the method: as §3
Trypanosoma cruzi [13] = assay: Growth inhibition of Trypanosoma cruzi Tulahuen amastigote forms infected in human THP1 cells at 20 uM after 48 hrs relative to control; format: functional; details: THP-1, 48 h, read-out: GI; summary of the method: as §1

Row | Structure (SMILES) | inhibition of growth at 100 µM (Trypanosoma cruzi [1]) | IC50 (Trypanosoma cruzi [2]) | Activity (Trypanosoma cruzi [3]) | inhibition of growth at 100 µM (Leishmania amazonensis [5]) | IC50 (Leishmania amazonensis [6]) | also measured
1 | COc1ccc(-c2cc(CO)on2)cc1 | 9.32% | > 100 µM | inactive |  |  | 
2 | COc1cc([C@@H]2O[C@@H](c3cc(OC)c(OC)c(OC)c3)[C@H](C)[C@H]2C)cc(OC)c1OC [GRANDISIN] |  |  |  |  |  | IC50 (Trypanosoma cruzi [4]): 3.7 µM
3 | O=C(O)c1cc(-c2ccccc2)no1 | 0% |  | inactive |  |  | 
4 | c1ccc(-c2cc(-c3ccccc3)on2)cc1 [3,5-DIPHENYLISOXAZOLE] | 29.4% | > 100 µM | inactive | 6.03% | > 100 µM | 
5 | CC(=O)Nc1ccc(-c2cc(-c3ccccc3)no2)cc1 | 0% |  | inactive |  |  | 
6 | O=[N+]([O-])c1ccc(-c2cc(CO)on2)cc1 | 12.2% | > 100 µM | inactive | 4.98% | > 100 µM | 
7 | OC[C@H]1O[C@H](OCc2cc(-c3ccccc3)no2)[C@H](O)[C@@H](O)[C@@H]1O | 7.3% | > 100 µM | inactive | 4.57% | > 100 µM | 
8 | COc1ccc(-c2cc(-c3ccc(CO)cc3)on2)cc1OC | 14.2% | > 100 µM | inactive |  |  | 
9 | OCc1cc(-c2ccc(F)cc2)no1 | 8.27% | > 100 µM | inactive | 3.35% | > 100 µM | 
10 | COc1ccc(-c2cc(CN=[N+]=[N-])on2)cc1 | 60.4% |  | inactive |  |  | CC50 at 72 h [7]: < 15.6 µM; growth inhibition (GI) (Trypanosoma cruzi [8]): inactive; Stability [9]: Unstable
11 | COc1ccc(-c2cc(CO)on2)cc1OC | 0% |  | inactive |  |  | 
12 | CC(=O)OCc1ccc(-c2cc(-c3ccc4c(c3)OCO4)no2)cc1 | 47.6% | 23.2 µM | inactive | 15.7% | > 100 µM | CC50 at 72 h [7]: > 500 µM; selectivity ratio [10]: > 21.5
13 | CC(C)(C)OC(=O)Nc1ccc(-c2cc(-c3ccccc3)no2)cc1 | 0% |  | inactive |  |  | 
14 | Cc1ccc(-c2cc(-c3ccc4c(c3)OCO4)no2)cc1 | 81.7% | 1.74 µM | inactive | 28.1% | > 100 µM | CC50 at 72 h [7]: 81.3 µM; selectivity ratio [10]: 46.7; IC50 (Trypanothione reductase): > 100 µM
15 | OCc1ccc(-c2cc(-c3ccccc3)no2)cc1 | 7.01% | > 100 µM | inactive |  |  | 
16 | c1ccc(-c2cc(-c3ccc4c(c3)OCO4)no2)cc1 | 64.8% | 23 µM | inactive |  |  | CC50 at 72 h [7]: > 500 µM; selectivity ratio [10]: > 21.7; growth inhibition (GI) (Leishmania amazonensis [5]): inactive
17 | O=[N+]([O-])c1ccc(-c2cc(-c3ccc(CO)cc3)on2)cc1 | 15.9% | > 100 µM | inactive |  |  | 
18 | COc1ccc([C@H]2O[C@@H](c3ccc(OC)c(OC)c3)[C@@H](C)[C@@H]2C)cc1OC |  |  |  |  |  | IC50 (Trypanosoma cruzi [4]): 2.3 µM
19 | COc1ccc(-c2cc(-c3ccc(CO)cc3)on2)cc1 | 5.77% | > 100 µM | inactive |  |  | 
20 | OCc1cc(-c2ccccc2)no1 | 7.57% | > 100 µM | inactive |  |  | 
21 | Nc1ccc(-c2cc(-c3ccccc3)no2)cc1 | 73% | 90.4 µM | inactive |  |  | CC50 at 72 h [7]: 407 µM; selectivity ratio [10]: 4.5
22 | OC[C@H]1O[C@H](OCc2cc(-c3ccc4c(c3)OCO4)no2)[C@H](O)[C@@H](O)[C@@H]1O | 2.93% | > 100 µM | inactive | 3.82% | > 100 µM | 
23 | C[C@@H]1[C@H](O)[C@@H](C)/C=C/C=C/C=C/C=C/C=C/C=C/C=C/[C@H](O[C@@H]2O[C@H](C)[C@@H](O)[C@H](N)[C@@H]2O)C[C@@H]2O[C@](O)(C[C@@H](O)C[C@@H](O)[C@H](O)CC[C@@H](O)C[C@@H](O)CC(=O)O[C@H]1C)C[C@H](O)[C@H]2C(=O)O [AMPHOTERICIN B] |  |  |  |  | 0.14 µM | CC50 at 72 h [7]: 27.9 µM; inhibition of growth at 2 µM (Leishmania amazonensis [11]): 81.6%; selectivity ratio [12]: 199
24 | CC(=O)OC[C@H]1O[C@H](OCc2cc(-c3ccc4c(c3)OCO4)no2)[C@H](OC(C)=O)[C@@H](OC(C)=O)[C@@H]1OC(C)=O | 3.15% | > 100 µM | inactive | 2.05% | > 100 µM | 
25 | CC(=O)OC[C@H]1O[C@H](OCc2cc(-c3ccccc3)no2)[C@H](OC(C)=O)[C@@H](OC(C)=O)[C@@H]1OC(C)=O | 1.16% | > 100 µM | inactive | 2.06% | > 100 µM | 
26 | OCc1cc(-c2ccc3c(c2)OCO3)no1 | 1.95% | > 100 µM | inactive |  |  | 
27 | O=C(Cn1ccnc1[N+](=O)[O-])NCc1ccccc1 [BENZNIDAZOLE] |  |  |  |  |  | inhibition of growth at 20 µM (Trypanosoma cruzi [13]): 85.9%; CC50 at 72 h [7]: > 500 µM; selectivity ratio [10]: > 49.1
28 | OCc1ccc(-c2cc(-c3ccc(F)cc3)no2)cc1 | 10.6% | > 100 µM | inactive |  |  | 
29 | OCc1ccc(-c2cc(-c3ccc4c(c3)OCO4)no2)cc1 | 65% | 5.26 µM | inactive | 0% |  | CC50 at 72 h [7]: 70.2 µM; selectivity ratio [10]: 13.3; IC50 (Trypanothione reductase): > 100 µM

Source: ChEMBL document CHEMBL3997809, “Design and synthesis of a new series of 3,5-disubstituted isoxazoles active against Trypanosoma cruzi and Leishmania amazonensis” (Eur J Med Chem, 2017)
